The source of these data is ChEMBL document CHEMBL3124842, “Design, synthesis and evaluation of the antidepressant and anticonvulsant activities of triazole-containing quinolinones” (Eur J Med Chem, 2014).

In data set [1] the test system is Mus musculus. Put plainly: Antidepressant activity in KunMing mouse at 50 mg/kg, ip by tail suspension test. It counts as functional, organism-based. Also on record: dose 50 mg/kg. In a few lines: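 Male KunMing mice (22 ± 2 g, n = 8 per group), dosed i.p. at 50 mg/kg from a dimethylsulfoxide solution. Each mouse was hung by the tail above the floor with adhesive tape about 1-2 cm from the tail tip. Immobility, meaning completely motionless and hanging passively, was timed over the last 6 min of a 7 min session. Read-out was mean ± SEM, compared with control by ANOVA followed by Dunnett's test.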

The test system of data set [2] is Mus musculus. Put plainly: Anticonvulsant activity in KunMing mouse assessed as protection against maximal electroshock-induced seizures at 300 mg/kg, ip after 0.5 hrs. It counts as functional, organism-based. Also on record: dose 300 mg/kg. In short, it runs like this:
(§1)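 Mice (22 ± 2 g) given compounds in DMSO i.p. at 30, 100 and 300 mg/kg; seizures elicited by electroshock via ear stimulation. Protection = abolition of hind limb tonic extension, read at 0.5 and 4 h after injection. Value is the minimal dose active in half or more of the mice; 300 mg/kg was the top dose.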

Data set [3] has as its system Mus musculus. Put plainly: Anticonvulsant activity in ip dosed KunMing mouse assessed as protection against maximal electroshock-induced seizures after 4 hrs. It counts as functional. As to conditions: read-out: MED. In short, it runs like this: as §1
Data set [4] deals with Mus musculus. Put plainly: Antidepressant activity in KunMing mouse assessed as decrease in immobility time at 10 mg/kg, ip by forced swimming test. It is filed as functional, organism-based. Also on record: dose 10 mg/kg. In a few lines: (§2)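 Compounds in DMSO given i.p. to mice, n = 8 per group. Dose was 50 mg/kg, or 10, 25 and 50 mg/kg in the dose-response study. After 30 min each mouse was placed in a water-filled cylinder (water 18 cm deep, 23–25 °C). Immobility (upright floating, only slight movements) was timed over the last 4 min of 6 min. %DID = (A − B)/A × 100, where A is control immobility and B is test immobility. Mean ± SEM; ANOVA with Dunnett's test versus control.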

Data set [5] concerns Mus musculus. The data set can be described thus: Antidepressant activity in KunMing mouse assessed as decrease in immobility time at 50 mg/kg, ip by forced swimming test relative to control. It counts as functional. Also on record: scale not given: the % may be the effect or the level left. As to conditions: route intraperitoneal. In short, it runs like this:
as §2

Data set [6] deals with Mus musculus. Put plainly: Toxicity in KunMing mouse assessed as effect on grooming at 50 mg/kg, ip by open-field test. It is filed as organism-based. Also on record: dose 50 mg/kg, route intraperitoneal. Conditions: in vivo. In a few lines:
(§3)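 Mice (22 ± 2 g) given 50 mg/kg i.p. in DMSO; tested 30 min later in an open field, placed at the centre. Counts were taken of locomotion (line crossings), rearing (standing on hind legs) and grooming. Mean ± SEM; ANOVA with Bonferroni's test versus control.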

The subject of data set [7] is Mus musculus. The data set can be described thus: Toxicity in KunMing mouse assessed as effect on rearing at 50 mg/kg, ip by open-field test. As to conditions: in vivo. It is filed as organism-based. Also on record: dose 50 mg/kg, route intraperitoneal. In a few lines: as §3
Data set [8] has as its system Mus musculus. Put plainly: Antidepressant activity in KunMing mouse assessed as decrease in immobility time at 25 to 50 mg/kg, ip by forced swimming test. It counts as functional, organism-based. In short, it runs like this:
as §2

Data set [9] has as its system Mus musculus. The data set can be described thus: Antidepressant activity in KunMing mouse assessed as immobility time at 50 mg/kg, ip by forced swimming test. As to conditions: route intraperitoneal. It counts as functional. In a few lines: as §2
For data set [10], the system named is Mus musculus. Put plainly: Neurotoxicity in KunMing mouse assessed as motor impairment at 300 mg/kg, ip after 4 hrs by rotarod test. It counts as toxicity, organism-based. Also on record: dose 300 mg/kg, route intraperitoneal. Conditions: in vivo. In short, it runs like this: (§4)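 Mice were trained on a 3.2 cm diameter rotarod turning at 10 rpm, then given compounds in DMSO i.p. at 30, 100 or 300 mg/kg. Neurotoxicity = failure to stay on the rod for at least 1 min in each trial, checked at 0.5 and 4 h. Value is the minimal dose toxic in half or more of the mice.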
(In general: In the rotarod test animals must keep their balance on a rotating rod.)

Data set [11] deals with Mus musculus. The data set can be described thus: Neurotoxicity in KunMing mouse assessed as motor impairment at 300 mg/kg, ip after 0.5 hrs by rotarod test. Also on record: dose 300 mg/kg, route intraperitoneal. It counts as toxicity, organism-based. Conditions: in vivo. In a few lines: as §4
Data set [12] relates to Mus musculus. Put plainly: Neurotoxicity in KunMing mouse at 50 mg/kg, ip. Also on record: dose 50 mg/kg, route intraperitoneal. It counts as toxicity, organism-based. Conditions: in vivo.
For data set [13], the system named is Mus musculus. Put plainly: Toxicity in KunMing mouse assessed as effect on locomotion at 50 mg/kg, ip by open-field test. It counts as organism-based. Also on record: dose 50 mg/kg, route intraperitoneal. Conditions: in vivo. In a few lines: as §3
Data set [14] has as its system Mus musculus. The data set can be described thus: Antidepressant activity in ip dosed KunMing mouse assessed as decrease in immobility time by forced swimming test. It counts as functional, organism-based. In short, it runs like this:
as §2

Activity calls are given as the source filed them. No cut-off for these calls is given here.

In the case of `O=C1CCc2cc(-n3cnnc3)ccc2N1Cc1ccccc1F`, the result in the data set with Mus musculus [1] and with Mus musculus [8] was Active. The result in the data set on Mus musculus [2] and with Mus musculus [4] was inactive. Further, the minimal effective dose in the data set on Mus musculus [3] came out at 300 mg/kg. The Activity in the data set on Mus musculus [5] is 72.7%; in the data set on Mus musculus [6], “Non-toxic”; with Mus musculus [7] it was “Non-toxic”; in the data set with Mus musculus [10] it was “Non-toxic”; with Mus musculus [11], “Non-toxic”; in the data set on Mus musculus [12], “Non-toxic”. The Activity result is “Non-toxic” with Mus musculus [13] and “Dose-dependent effect” with Mus musculus [14]. In the data set with Mus musculus [9], the Time was 35.6 s.
